The record followed here is paper PMC6543826 (Bioorganic chemistry, 2018).

Read-outs that look alike come from different tables or passages of the source.

The subject of assay [1] is A375 cells. Put plainly: IncuCyte real time proliferation assay. Format: cell-based, human. The settings on record: imaged every 1 h for 90 h. The method, boiled down: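 Real-time growth: 2000 A375 cells per well adhered for 24 h, then were treated with a range of test compound doses. Phase images were taken on IncuCyte ZOOM (10× objective) every 1 h for 90 h in total. Growth confluence was estimated from the images and plotted.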

Assay [2] concerns the target ERK2 (Rattus norvegicus, UniProt P63086). In words: steady-state kinetic experiments, ERK2 with varied Mg-ATP. In kind it is biochemical. The settings on record: versus ATP, double reciprocal plot. The method, boiled down: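 Activated rat ERK2 was run in the radiometric kinase buffer with 50 μM His-Ets-1. Mg-ATP was varied (10–2000 μM) at several fixed test compound concentrations (0–54 μM). Initial rates were taken from product-versus-time plots. Mechanism was assessed from a double-reciprocal plot of 1/V0 versus 1/[Mg-ATP].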

Assay [3] deals with NCI/ADR-RES. Put plainly: NCI-60 SRB screen, Ovarian cancer. Format: cell-based. The method, boiled down:
(§1)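 Five-dose NCI-60 protocol (DTP, NCI). Absorbance was read at time zero (Tz), for untreated control (C) and at five compound levels (Ti), with SRB protein-stain end point read spectrophotometrically. GI50 from [(Ti−Tz)/(C−Tz)]×100 = 50; TGI from Ti = Tz; LC50 from [(Ti−Tz)/Tz]×100 = −50. A parameter not reached is given as greater than the highest concentration tested.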

The subject of assay [4] is HS 578 T. In words: NCI-60 SRB screen, Breast cancer. In kind it is cell-based. The method, boiled down:
as §1

The test system of assay [5] is 786–0. In words: NCI-60 SRB screen, Renal cancer. Format: cell-based. The method, boiled down:
as §1

The subject of assay [6] is TK-10. In words: NCI-60 SRB screen, Renal cancer. In kind it is cell-based. The method, boiled down: as §1
The test system of assay [7] is UACC-257. In words: NCI-60 SRB screen, Melanoma. In kind it is cell-based. The method, boiled down: as §1
Assay [8] relates to MDA-MB-231/ATCC. Put plainly: NCI-60 SRB screen, Breast cancer. Format: cell-based. The method, boiled down: as §1
For assay [9], the system named is NCI-60 panel of tumor cell lines. In words: cells. The settings on record: Homo sapiens.
Assay [10] has as its system COLO 205. In words: NCI-60 SRB screen, Colon cancer. In kind it is cell-based. The method, boiled down:
as §1

Sequence of ERK2 (P63086 whole entry): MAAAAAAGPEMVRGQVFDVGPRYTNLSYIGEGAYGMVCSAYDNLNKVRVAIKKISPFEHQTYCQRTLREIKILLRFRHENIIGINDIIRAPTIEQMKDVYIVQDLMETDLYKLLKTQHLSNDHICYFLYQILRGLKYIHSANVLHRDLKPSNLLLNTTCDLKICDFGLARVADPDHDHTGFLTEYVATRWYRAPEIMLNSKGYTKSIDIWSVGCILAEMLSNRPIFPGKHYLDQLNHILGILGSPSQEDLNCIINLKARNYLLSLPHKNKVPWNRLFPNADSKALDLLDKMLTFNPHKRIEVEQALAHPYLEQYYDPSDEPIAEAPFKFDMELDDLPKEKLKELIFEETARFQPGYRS

Turning to `O=C1C(Cl)=C(c2c(O)c3c(=O)n(-c4ccccc4)c4ccccc4c3oc2=O)C(=O)c2ccccc21` [compound 6, 3-(3-Chloro-1,4-dioxo-1,4-dihydronaphthalen-2-yl)-4-hydroxy-6-phenyl-2H-pyrano[3,2-c]quinoline-2,5(6H)-dione], in assay [1], the “A375 real time proliferation (growth confluence), in words” value is on record as “dose-dependent inhibition”. For the same compound, in assay [2], the “mechanism of ERK2 inhibition” value is recorded as “competitive inhibition”.
In general, GI50 refers to the concentration giving 50% growth inhibition. The TGI is the concentration at which net growth stops. Low readings indicate more potent growth arrest, high ones less potent growth arrest. For `O=C1c2ccccc2C(=O)c2c1oc1c2c(=O)[nH]c2ccc(Cl)cc21` [3b, 2-Chloronaphtho[2′,3′:4,5]furo[3,2-c]quinoline-6,7,12(5H)-trione], the GI50 in [3] (Homo sapiens) amounted to 350 nM; in [4] (Homo sapiens, Hs-578T), 260 nM; in assay [5] (Homo sapiens, 786-0), 220 nM; in [6] (Homo sapiens, TK-10), 380 nM; in [7] (Homo sapiens, UACC-257) it was 1320 nM; in [8] (Homo sapiens, MDA-MB-231), 170 nM. Further, the GI50 was 240 nM in assay [9] (read-out: GI50, average across all cell lines tested); 140 to 10500 nM in assay [9] (read-out: GI50 values, range over all cell lines); 10500 nM in assay [10] (Homo sapiens, COLO 205). Besides, the CC50 in assay [3] (Homo sapiens, read-out: LC50) is 34700 nM; in assay [4] (Homo sapiens, Hs-578T, read-out: LC50), over 100000 nM; in assay [5] (Homo sapiens, 786-0, read-out: LC50) it was 2450 nM; in assay [6] (Homo sapiens, TK-10, read-out: LC50), 6030 nM; in [7] (Homo sapiens, UACC-257, read-out: LC50) it was 8510 nM; in [8] (Homo sapiens, MDA-MB-231, read-out: LC50), 2820 nM. For the same compound, the CC50 in assay [9] (read-out: LC50, average) stood at 7580 nM; in assay [10] (Homo sapiens, COLO 205, read-out: LC50), 72400 nM. Besides, the TGI in [3] (five-dose) amounted to 1780 nM; in assay [4] (HS 578 T, five-dose), 1380 nM; in [5] (786–0, five-dose), 540 nM; in [6] (TK-10, five-dose) it was 1100 nM; in assay [7] (UACC-257, five-dose), 3390 nM; in assay [8] (MDA-MB-231/ATCC, five-dose), 510 nM. This compound also came in with a TGI in assay [10] (COLO 205, five-dose) of 27540 nM. Besides, the “A375 real time proliferation (growth confluence), in words” value in assay [1] is on record as “dose-dependent inhibition”.
